Test results: ChEMBL document CHEMBL1130123, “Optimization of 3-(1H-indazol-3-ylmethyl)-1,5-benzodiazepines as potent, orally active CCK-A agonists” (J Med Chem, 1997); call rule not given here

Legend:
[1] = organism: Cavia porcellus; test: In vitro functional efficacy relative to CCK-8 in inducing contraction of the isolated guinea pig gallbladder (GPGB) at a 1 uM concentration.
Outline: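 Isolated guinea pig gallbladder, ligand 1 μM, 30 min at 37 °C; maximal contraction expressed relative to CCK-8 (1 μM) = 100%; values ± 5%.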

[2] = molecular target: T1, Cholecystokinin receptor type A (Homo sapiens, UniProt P32238); test: In vitro for binding affinity against human cholecystokinin type A receptor.
T1 sequence (P32238 whole entry): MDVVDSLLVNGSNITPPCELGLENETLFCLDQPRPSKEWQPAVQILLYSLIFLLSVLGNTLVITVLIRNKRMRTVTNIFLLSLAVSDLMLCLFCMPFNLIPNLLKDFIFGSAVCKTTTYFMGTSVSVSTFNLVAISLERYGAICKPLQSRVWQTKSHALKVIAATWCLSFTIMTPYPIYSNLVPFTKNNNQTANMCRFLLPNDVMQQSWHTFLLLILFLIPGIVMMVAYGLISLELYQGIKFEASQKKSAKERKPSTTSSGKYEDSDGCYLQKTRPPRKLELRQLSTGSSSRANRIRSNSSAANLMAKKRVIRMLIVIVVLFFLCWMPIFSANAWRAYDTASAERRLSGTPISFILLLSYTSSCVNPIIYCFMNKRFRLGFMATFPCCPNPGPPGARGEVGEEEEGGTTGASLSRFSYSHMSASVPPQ

[3] = molecular target: T2, Gastrin/cholecystokinin type B receptor (Homo sapiens, UniProt P32239); test: In vitro for binding affinity against human cholecystokinin type B receptor.
T2 sequence (P32239 whole entry): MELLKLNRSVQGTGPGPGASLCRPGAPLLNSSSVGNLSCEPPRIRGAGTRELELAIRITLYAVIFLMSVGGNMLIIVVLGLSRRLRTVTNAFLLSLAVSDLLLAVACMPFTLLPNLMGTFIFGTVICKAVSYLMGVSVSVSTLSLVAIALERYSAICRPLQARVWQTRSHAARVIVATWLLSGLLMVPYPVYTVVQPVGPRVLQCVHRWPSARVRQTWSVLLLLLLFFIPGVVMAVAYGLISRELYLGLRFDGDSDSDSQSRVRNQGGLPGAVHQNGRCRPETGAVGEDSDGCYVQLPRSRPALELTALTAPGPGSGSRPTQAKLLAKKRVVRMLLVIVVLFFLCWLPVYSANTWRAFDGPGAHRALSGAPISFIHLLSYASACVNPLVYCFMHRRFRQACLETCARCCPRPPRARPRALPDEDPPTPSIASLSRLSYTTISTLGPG

[4] = organism: Cavia porcellus; test: In vitro functional agonist activity in the isolated guinea pig gall bladder, concentration at which 50% of the maximal contraction observed was reported.; conditions: read-out: ED50 (the source's name)
[5] = system: Rattus norvegicus; test: Anorectic potency in rat was tested and intraperitoneal dose that produces a half maximal response (in vivo); type: functional; conditions: ip
[6] = system: Rattus norvegicus; test: Maximal response at 0.5 umol/kg intraperitoneal dose; type: functional
[7] = system: Mus musculus; test: Maximal response at 1 nmol/kg intraperitoneal dose; type: functional
[8] = Maximum concentration at an intraduodenal dose of 6.6 mg/kg in rat; type: ADME, organism-based; design: dose 6.6 mg/kg, route intraduodenal; conditions: in vivo
[9] = Oral bioavailability in Long-Evans rats at an peroral dose of 6.2 mg/kg; type: ADME, organism-based; conditions: rat, in vivo
[10] = Half life period at an intravenous dose of 6.3 mg/kg in rat; type: ADME, organism-based; design: dose 6.3 mg/kg, route intravenous; conditions: in vivo
[11] = system: Mus musculus; test: Peroral dose that produces a half maximal response in mouse gall bladder emptying assay (in vivo); type: functional; conditions: po
[12] = Volume of distribution at steady state at an intravenous dose of 6.3 mg/kg in rat; type: ADME, organism-based; design: dose 6.3 mg/kg, route intravenous; conditions: in vivo, read-out: Vss
[13] = system: Mus musculus; test: Intraperitoneal dose that produces a half maximal response in mouse gall bladder emptying assay (in vivo); type: functional; conditions: ip
[14] = Maximum concentration at an peroral dose of 6.2 mg/kg in rat; type: ADME, organism-based; design: dose 6.2 mg/kg, route oral; conditions: in vivo, po
[15] = Oral bioavailability in Long-Evans rats at an intravenous dose of 6.3 mg/kg; Not active; type: ADME, organism-based; conditions: rat, in vivo
[16] = Maximum concentration at an intravenous dose of 6.3 mg/kg; type: ADME, organism-based; design: dose 6.3 mg/kg, route intravenous; conditions: rat, in vivo
[17] = Total body clearance at an intravenous dose of 6.3 mg/kg in rat; type: ADME, organism-based; design: dose 6.3 mg/kg, route intravenous; conditions: in vivo
[18] = Oral bioavailability in Long-Evans rats at an intraduodenal dose of 6.6 mg/kg; type: ADME, organism-based; conditions: rat, in vivo, other: intraduodenal
[19] = system: Mus musculus; test: maximal response at 1 nmol/kg peroral dose; type: functional

Compound | Max [1] [%] | IC50 [2] [µM] | IC50 [3] [µM] | EC50 [4] [µM] | also measured
COc1ccc(N(C(=O)CN2C(=O)C(Cc3csc4ccccc34)C(=O)N(c3ccccc3)c3ccccc32)C(C)C)cc1 (stereo not drawn) | 50 | – | – | – | –
COc1ccc(N(C(=O)CN2C(=O)C(Cc3n[nH]c4ncccc34)C(=O)N(c3ccccc3)c3ccccc32)C(C)C)cc1 (stereo not drawn) | 90 | 0.112 | 11.2 | 0.04 | –
COc1cccc(N(C(=O)CN2C(=O)C(Cc3n[nH]c4ccccc34)C(=O)N(c3ccccc3)c3ccccc32)C(C)C)c1 (stereo not drawn) | 90 | 0.479 | 0.191 | 0.07 | –
CSCC[C@H](NC(=O)[C@H](Cc1ccc(OS(=O)(=O)O)cc1)NC(=O)[C@@H](N)CC(=O)O)C(=O)NCC(=O)N[C@@H](Cc1c[nH]c2ccccc12)C(=O)N[C@@H](CCSC)C(=O)N[C@@H](CC(=O)O)C(=O)N[C@@H](Cc1ccccc1)C(N)=O [SINCALIDE] | – | – | – | – | ED50 [5]: 0.03 µmol/kg; Max [6]: 95%; Max [7]: 95%
COc1ccc(N(C(=O)CN2C(=O)C(Cc3n[nH]c4cccc(F)c34)C(=O)N(c3ccccc3)c3ccccc32)C(C)C)cc1 (stereo not drawn) | 100 | 0.0174 | 1.7 | 0.07 | –
COc1ccc(N(C(=O)CN2C(=O)C(Cc3n[nH]c4ccccc34)C(=O)N(c3ccccc3)c3ccccc32)C(C)C)cc1 (stereo not drawn) | – | – | – | – | Cmax [8]: 193 ng/mL; bioavailability [9]: 8%; half-life [10]: 2.1 h; ED50 [5]: 0.05 µmol/kg; ED50 [11]: 0.01 µmol/kg; Vd [12]: 5.17 L/kg; ED50 [13]: 0.0002 µmol/kg; Cmax [14]: 20 ng/mL; Max [6]: 98%; F [15]: Not Active; Cmax [16]: 2100 ng/mL; clearance [17]: 38 mL/min/kg; Max [7]: 97%; bioavailability [18]: 16%; Max [19]: 89%
COc1ccc(N(C(=O)CN2C(=O)C(Cc3noc4ccccc34)C(=O)N(c3ccccc3)c3ccccc32)C(C)C)cc1 (stereo not drawn) | 80 | 0.0891 | 174 | 0.13 | –
COc1ccc(N(C(=O)CN2C(=O)C(C)(Cc3cn(C)c4ccccc34)C(=O)N(c3ccccc3)c3ccccc32)C(C)C)cc1 (stereo not drawn) | 40 | 0.0178 | – | – | –
COc1ccc(N(C(=O)CN2C(=O)C(Cc3n[nH]c4c(F)cccc34)C(=O)N(c3ccccc3)c3ccccc32)C(C)C)cc1 (stereo not drawn) | 90 | – | 1.05 | 0.02 | –
COc1ccc(N(C(=O)CN2C(=O)C(C)(Cc3c[nH]c4ccccc34)C(=O)N(c3ccccc3)c3ccccc32)C(C)C)cc1 (stereo not drawn) | – | – | – | – | ED50 [11]: 0.38 µmol/kg; ED50 [13]: 0.0008 µmol/kg; Max [7]: 91%; Max [19]: 46%
COc1ccc(N(C(=O)CN2C(=O)C(Cc3cc(-c4ccccc4)[nH]n3)C(=O)N(c3ccccc3)c3ccccc32)C(C)C)cc1 (stereo not drawn) | 20 | – | – | – | –
CC(C)N(C(=O)CN1C(=O)C(Cc2n[nH]c3ccccc23)C(=O)N(c2ccccc2)c2ccccc21)c1ccc(C(F)(F)F)cc1 (stereo not drawn) | 80 | 0.661 | 1.66 | 0.23 | –
COc1ccc(N(C(=O)CN2C(=O)C(Cc3n[nH]c4ccc(F)cc34)C(=O)N(c3ccccc3)c3ccccc32)C(C)C)cc1 (stereo not drawn) | 90 | 0.0427 | 2.51 | 0.04 | –
COc1ccc(N(C(=O)CN2C(=O)C(Cc3[nH]nc4c3CCCC4)C(=O)N(c3ccccc3)c3ccccc32)C(C)C)cc1 (stereo not drawn) | 80 | 0.129 | 2.95 | 0.3 | –
COc1ccc(N(C(=O)CN2C(=O)C(Cc3cc(C)[nH]n3)C(=O)N(c3ccccc3)c3ccccc32)C(C)C)cc1 (stereo not drawn) | 20 | – | – | – | –
